The test system of assay [1] is HIT-T15. Briefly: Cytoprotective activity in hamster HIT-T15 cells assessed as inhibition of IFN-gamma/TNFalpha/IL1beta-induced cell death at 1 to 100 nM after 24 hrs by MTT assay relative to control. Type of assay: functional, cell-based. Particulars: Mesocricetus auratus. A digest of the protocol:
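HIT-T15 cells (5×10^3/well) serum-starved 24 h, then 24 h serum-free with IFN-γ 100 ng/mL, TNF-α 200 ng/mL, IL-1β 10 ng/mL plus peptide (1–100 nM). MTT 1 mg/mL ~1 h, formazan dissolved in DMSO, A570. Reported as percent of cytokine control. Mean ± SE of ≥3 experiments in quadruplicate.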

Assay [2] has as its system HIT-T15. Briefly: Cytoprotective activity in hamster HIT-T15 cells assessed as inhibition of serum starvation-induced cell death at 1 to 100 nM after 24 hrs by MTT assay relative to control. Type of assay: functional, cell-based. To be noted: Mesocricetus auratus. In short, it runs like this:
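Viability by MTT in HIT-T15 cells seeded at 5×10^3/well, serum-starved 24 h, then 24 h more in serum-free medium with peptide (1–100 nM). MTT 1 mg/mL ~1 h, DMSO solubilization, absorbance 570 nm. Expressed as percent of serum-free control. Mean ± SE, ≥3 experiments in quadruplicate.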

In assay [3] the test system is HIT-T15. Put plainly: Antiapoptotic activity in hamster HIT-T15 cells assessed as reduction in IFN-gamma/TNFalpha/IL1beta-induced apoptosis at 100 nM after 24 hrs by Hoechst staining relative to control. Type of assay: functional, cell-based. To be noted: Mesocricetus auratus. A digest of the protocol: (§1)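 HIT-T15 cells serum-starved 24 h, then 24 h in serum-free medium with IFN-γ 100 ng/mL, TNF-α 200 ng/mL, IL-1β 10 ng/mL plus peptide. Cells pooled with floating cells, formaldehyde-fixed, ethanol-stored, stained with 10 μg/mL Hoechst 33258. Condensed/fragmented nuclei counted, 500 nuclei in duplicate, n = 3. Reported as percent apoptotic cells.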

Assay [4] relates to HIT-T15. Put plainly: Antiapoptotic activity in hamster HIT-T15 cells assessed as reduction in IFN-gamma/TNFalpha/IL1beta-induced apoptosis at 10 nM after 24 hrs by Hoechst staining relative to control. Type of assay: functional, cell-based. To be noted: Mesocricetus auratus. In short, it runs like this: as §1
For assay [5], the system named is Pancreatic islet. Put plainly: Cytoprotective activity in human pancreatic islet cells assessed as inhibition of IFN-gamma/TNFalpha/IL1beta-induced cell death at 10 nM after 24 hrs by MTT assay relative to control. It counts as functional. A digest of the protocol: (§2)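 Human donor islets (purity >70%, 25/well) serum-starved 24 h, then 24 h serum-free with peptide (1–100 nM), alone or with IFN-γ 100 ng/mL, TNF-α 200 ng/mL, IL-1β 10 ng/mL. MTT 1 mg/mL ~1 h, DMSO, A570. Percent of serum-free or cytokine control. ≥3 experiments in quadruplicate.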
(Tetrazolium dyes change colour on reduction, which living cells bring about.)

The test system of assay [6] is Pancreatic islet. Put plainly: Cytoprotective activity in human pancreatic islet cells assessed as inhibition of IFN-gamma/TNFalpha/IL1beta-induced cell death at 100 nM after 24 hrs by MTT assay relative to control. Type of assay: functional. In short, it runs like this: as §2
Assay [7] relates to Pancreatic islet. Briefly: Cytoprotective activity in human pancreatic islet cells assessed as inhibition of serum starvation-induced cell death at 10 nM after 24 hrs by MTT assay relative to control. Type of assay: functional. A digest of the protocol:
as §2

For assay [8], the system named is Pancreatic islet. Put plainly: Cytoprotective activity in human pancreatic islet cells assessed as inhibition of serum starvation-induced cell death at 100 nM after 24 hrs by MTT assay relative to control. Type of assay: functional. A digest of the protocol:
as §2

Assay [9] relates to Pancreatic islet. Briefly: Cytoprotective activity in human pancreatic islet cells assessed as inhibition of IFN-gamma/TNFalpha/IL1beta-induced cell death at 1 nM after 24 hrs by MTT assay relative to control. Type of assay: functional. A digest of the protocol: as §2
In assay [10] the test system is Pancreatic islet. Put plainly: Cytoprotective activity in human pancreatic islet cells assessed as inhibition of serum starvation-induced cell death at 1 nM after 24 hrs by MTT assay relative to control. It counts as functional. In short, it runs like this: as §2

Active and inactive are the calls of the source. No cut-off for these calls is given here. Peptide text beside a SMILES is read from it.

As for `CC(C)[C@@H](NC(=O)[C@@H](CCCNC(=N)N)NC(=O)[C@@H](CCC(N)=O)NC(=O)[C@@H](Cc1cnc[nH]1)NC(=O)[C@@H](CCC(=O)O)NC(=O)[C@H]1CCCN1C(=O)[C@H](N)CO)C(=O)N[C@H](CCC(N)=O)C(N)=O`, the outcome in the assay on HIT-T15 [1] and in the assay on HIT-T15 [2] was inactive.
With `CC(C)[C@@H](NC(=O)[C@H](CCCNC(=N)N)NC(=O)[C@H](CCC(N)=O)NC(=O)[C@H](Cc1cnc[nH]1)NC(=O)[C@H](CCC(=O)O)NC(=O)[C@@H]1CCCN1C(=O)[C@@H](N)CO)C(=O)N[C@@H](CCC(N)=O)C(N)=O`, the result in the assay with HIT-T15 [1] and in the assay with HIT-T15 [2] was inactive.
Take `CC(C)[C@@H](NC(=O)[C@H](N)CCC(N)=O)C(=O)N[C@H](CCCNC(=N)N)C(=O)N[C@H](CCC(N)=O)C(=O)N[C@H](Cc1cnc[nH]1)C(=O)N[C@H](CCC(=O)O)C(=O)N1CCC[C@@H]1C(=O)N[C@H](CO)C(N)=O`: the result in the assay on HIT-T15 [1] and in the assay with HIT-T15 [2] was inactive.
In the case of `CC(C)[C@H](NC(=O)[C@@H](CCCNC(=N)N)NC(=O)[C@H](CCC(N)=O)NC(=O)[C@H](Cc1cnc[nH]1)NC(=O)[C@H](CCC(=O)O)NC(=O)[C@@H]1CCCN1C(=O)[C@@H](N)CO)C(=O)N[C@@H](CCC(N)=O)C(N)=O`, the result in the assay with HIT-T15 [1] and with HIT-T15 [2] was inactive.
With `CC(C)[C@H](NC(=O)[C@H](CCCNC(=N)N)NC(=O)[C@@H](CCC(N)=O)NC(=O)[C@H](Cc1cnc[nH]1)NC(=O)[C@H](CCC(=O)O)NC(=O)[C@@H]1CCCN1C(=O)[C@@H](N)CO)C(=O)N[C@@H](CCC(N)=O)C(N)=O`, the result in the assay with HIT-T15 [1] and with HIT-T15 [2] was inactive.
Consider `CC(C)[C@H](NC(=O)[C@H](CCCNC(=N)N)NC(=O)[C@H](CCC(N)=O)NC(=O)[C@@H](Cc1cnc[nH]1)NC(=O)[C@H](CCC(=O)O)NC(=O)[C@@H]1CCCN1C(=O)[C@@H](N)CO)C(=O)N[C@@H](CCC(N)=O)C(N)=O`, for which the outcome in the assay with HIT-T15 [1] and in the assay with HIT-T15 [2] was inactive.
As for `CC(C)[C@H](NC(=O)[C@H](CCCNC(=N)N)NC(=O)[C@H](CCC(N)=O)NC(=O)[C@H](Cc1cnc[nH]1)NC(=O)[C@@H](CCC(=O)O)NC(=O)[C@@H]1CCCN1C(=O)[C@@H](N)CO)C(=O)N[C@@H](CCC(N)=O)C(N)=O`, the outcome with HIT-T15 [1] and in the assay on HIT-T15 [2] was inactive.
On to `CC(C)[C@H](NC(=O)[C@H](CCCNC(=N)N)NC(=O)[C@H](CCC(N)=O)NC(=O)[C@H](Cc1cnc[nH]1)NC(=O)[C@H](CCC(=O)O)NC(=O)[C@@H]1CCCN1C(=O)[C@@H](N)CO)C(=O)N[C@H](CCC(N)=O)C(N)=O`, for which the outcome with HIT-T15 [1] and in the assay with HIT-T15 [2] was inactive.
Consider `CC(C)[C@H](NC(=O)[C@H](CCCNC(=N)N)NC(=O)[C@H](CCC(N)=O)NC(=O)[C@H](Cc1cnc[nH]1)NC(=O)[C@H](CCC(=O)O)NC(=O)[C@@H]1CCCN1C(=O)[C@H](N)CO)C(=O)N[C@@H](CCC(N)=O)C(N)=O`, for which the result with HIT-T15 [1] and in the assay with HIT-T15 [2] was inactive.
In the case of `CC(C)[C@H](NC(=O)[C@H](CCCNC(=N)N)NC(=O)[C@H](CCC(N)=O)NC(=O)[C@H](Cc1cnc[nH]1)NC(=O)[C@H](CCC(=O)O)NC(=O)[C@H]1CCCN1C(=O)[C@@H](N)CO)C(=O)N[C@@H](CCC(N)=O)C(N)=O`, the outcome in the assay on HIT-T15 [1] and with HIT-T15 [2] was inactive.
In the case of `N=C(N)NCCC[C@H](NC(=O)[C@H](CCC(N)=O)NC(=O)[C@H](Cc1cnc[nH]1)NC(=O)[C@@H](N)CCC(=O)O)C(N)=O` (H-EHQR-NH2), in the assay with HIT-T15 [1], the result was inactive.
The same measure, in the same setting: next, `N=C(N)NCCC[C@H](NC(=O)[C@H](CCC(N)=O)NC(=O)[C@@H](N)Cc1cnc[nH]1)C(N)=O` (H-His-Gln-Arg-NH2): “inactive”.
As for H-APEHQRVQ-NH2, the result in the assay on HIT-T15 [1] and with HIT-T15 [2] was Active.
For the compound H-EHQRVQ-NH2, the result in the assay with HIT-T15 [1], in the assay with HIT-T15 [3] and in the assay with HIT-T15 [4] was Active.
In the case of H-ESKKPPAKLQPR-OH, the outcome with Pancreatic islet [5], in the assay with HIT-T15 [1], with Pancreatic islet [6], in the assay on HIT-T15 [2], with Pancreatic islet [7] and in the assay with Pancreatic islet [8] was inactive. The result in the assay with Pancreatic islet [9] and in the assay on Pancreatic islet [10] was inactive.
For the compound H-GSSFL-NH2, the outcome in the assay on Pancreatic islet [5], with HIT-T15 [1], with Pancreatic islet [6], in the assay on HIT-T15 [2], in the assay on Pancreatic islet [7] and in the assay on Pancreatic islet [8] was inactive. Also, the result in the assay on Pancreatic islet [9] and in the assay on Pancreatic islet [10] was inactive.
Take H-GSSFLSPEHQRVQQ-NH2: the result with Pancreatic islet [5] and with Pancreatic islet [9] was inactive. For the same compound, the outcome in the assay with HIT-T15 [1], with Pancreatic islet [6], in the assay on HIT-T15 [2], in the assay on Pancreatic islet [7] and in the assay on Pancreatic islet [8] was Active.
Consider H-GSSFLSPEHQRVQQRKES-NH2, for which the result in the assay on Pancreatic islet [5], in the assay with HIT-T15 [1], with HIT-T15 [2], in the assay on Pancreatic islet [7], in the assay on Pancreatic islet [9] and with Pancreatic islet [10] was Active. The outcome in the assay with Pancreatic islet [6] and with Pancreatic islet [8] was inactive.
Regarding H-SAEHQRVQ-NH2, the result in the assay with HIT-T15 [1] and in the assay with HIT-T15 [2] was Active.
On to H-SPAHQRVQ-NH2, for which the outcome with HIT-T15 [1] and in the assay with HIT-T15 [2] was Active.
H-SPEAQRVQ-NH2: the outcome in the assay with HIT-T15 [1] and with HIT-T15 [2] was Active.
With H-SPEHARVQ-NH2, the result in the assay on HIT-T15 [1] and in the assay with HIT-T15 [2] was inactive.
For H-SPEHQAVQ-NH2, the result in the assay on HIT-T15 [1] and in the assay on HIT-T15 [2] was inactive.
Consider H-SPEHQRAQ-NH2, for which the result in the assay with HIT-T15 [1] and with HIT-T15 [2] was Active.
Consider H-SPEHQRVA-NH2, for which the outcome with HIT-T15 [1] and with HIT-T15 [2] was Active.

For the origin of these results see ChEMBL document CHEMBL2029233, “Des-acyl ghrelin fragments and analogues promote survival of pancreatic β-cells and human pancreatic islets and prevent diabetes in streptozotocin-treated rats” (2012).
